Laboratory results from ChEMBL document CHEMBL1155708, “Isoaurostatin, a novel topoisomerase inhibitor produced by Thermomonospora alba” (J Nat Prod, 2001).

Experiments:
[1] = target: T1, Type II restriction enzyme BamHI (Bacillus amyloliquefaciens, UniProt P23940); experiment: Inhibition of Bacillus amyloliquifaction Bam H1 assessed as undigested supercoiled pBR322 DNA concentration
T1 sequence (P23940 whole entry): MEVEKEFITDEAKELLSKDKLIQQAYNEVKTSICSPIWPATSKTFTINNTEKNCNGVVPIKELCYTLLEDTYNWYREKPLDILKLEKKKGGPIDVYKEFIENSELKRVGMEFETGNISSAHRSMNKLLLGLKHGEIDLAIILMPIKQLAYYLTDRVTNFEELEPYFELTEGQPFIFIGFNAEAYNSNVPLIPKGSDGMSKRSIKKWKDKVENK
Summary of the method: (§1)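 Restriction enzyme or nuclease activity followed as the remaining undigested supercoiled pBR322 DNA (or RNA) after reaction.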

[2] = target: T2, DNA topoisomerase 1 (Mus musculus, UniProt Q04750); experiment: Inhibition topoisomerase 1 in mouse NIH/3T3 cells assessed as conversion of supercoiled pBR322 DNA to relaxed form; format: cell-based, NIH3T3
T2 sequence (Q04750 whole entry): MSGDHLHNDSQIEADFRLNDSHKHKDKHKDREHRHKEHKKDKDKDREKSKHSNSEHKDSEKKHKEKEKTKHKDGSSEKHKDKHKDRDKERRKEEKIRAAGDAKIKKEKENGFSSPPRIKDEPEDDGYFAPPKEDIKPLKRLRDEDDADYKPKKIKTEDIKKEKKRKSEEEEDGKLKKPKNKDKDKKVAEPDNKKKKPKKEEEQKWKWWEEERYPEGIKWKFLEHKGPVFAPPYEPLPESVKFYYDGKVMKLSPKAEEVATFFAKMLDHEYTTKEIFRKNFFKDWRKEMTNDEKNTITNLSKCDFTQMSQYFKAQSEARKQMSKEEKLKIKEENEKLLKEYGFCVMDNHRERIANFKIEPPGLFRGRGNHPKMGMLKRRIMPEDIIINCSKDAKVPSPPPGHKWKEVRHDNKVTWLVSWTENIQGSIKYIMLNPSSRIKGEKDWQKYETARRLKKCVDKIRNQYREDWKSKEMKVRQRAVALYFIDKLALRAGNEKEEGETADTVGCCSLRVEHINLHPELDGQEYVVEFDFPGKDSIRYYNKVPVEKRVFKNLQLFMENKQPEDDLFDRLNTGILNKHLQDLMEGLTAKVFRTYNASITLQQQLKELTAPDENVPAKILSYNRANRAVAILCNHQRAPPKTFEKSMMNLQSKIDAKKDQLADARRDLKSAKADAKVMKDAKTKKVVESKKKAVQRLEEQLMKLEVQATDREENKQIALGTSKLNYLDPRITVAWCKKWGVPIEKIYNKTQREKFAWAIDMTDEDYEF
Summary of the method: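 Enzyme source: Vero or NIH3T3 cells cultured 5 days, washed in PBS and pelleted (1 × 10^6 cells). Lysed 30 min on ice in 200 µL buffer (10 mM Tris-HCl pH 7.5, MgCl2, EGTA, AEBSF, β-mercaptoethanol, 0.5% CHAPS, 10% glycerin); the cleared supernatant relaxed supercoiled pBR322. Gel densitometry; IC50 is the amount halving activity.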

[3] = target: T3, Deoxyribonuclease-2-alpha (Sus scrofa, UniProt O62855); experiment: Inhibition of porcine spleen DNase 2 assessed as undigested supercoiled pBR322 DNA concentration; summary of the method: as §1
T3 sequence (O62855 whole entry): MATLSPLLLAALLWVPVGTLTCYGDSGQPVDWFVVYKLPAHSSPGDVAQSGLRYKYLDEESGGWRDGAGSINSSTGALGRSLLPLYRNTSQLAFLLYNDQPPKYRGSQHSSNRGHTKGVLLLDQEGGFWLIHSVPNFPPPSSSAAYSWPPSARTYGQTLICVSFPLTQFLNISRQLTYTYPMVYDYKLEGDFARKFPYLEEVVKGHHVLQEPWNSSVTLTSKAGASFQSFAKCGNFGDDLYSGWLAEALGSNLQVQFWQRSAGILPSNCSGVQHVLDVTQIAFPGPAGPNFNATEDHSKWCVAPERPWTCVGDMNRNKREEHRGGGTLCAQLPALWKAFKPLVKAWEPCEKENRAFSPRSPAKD

[4] = target: DNA topoisomerase 2-alpha (Homo sapiens, UniProt P11388); experiment: Inhibition human placenta topoisomerase 2 assessed as conversion of catenated kinetoplast DNA to minicircle monomer
DNA topoisomerase 2-alpha, sequence (P11388 whole entry): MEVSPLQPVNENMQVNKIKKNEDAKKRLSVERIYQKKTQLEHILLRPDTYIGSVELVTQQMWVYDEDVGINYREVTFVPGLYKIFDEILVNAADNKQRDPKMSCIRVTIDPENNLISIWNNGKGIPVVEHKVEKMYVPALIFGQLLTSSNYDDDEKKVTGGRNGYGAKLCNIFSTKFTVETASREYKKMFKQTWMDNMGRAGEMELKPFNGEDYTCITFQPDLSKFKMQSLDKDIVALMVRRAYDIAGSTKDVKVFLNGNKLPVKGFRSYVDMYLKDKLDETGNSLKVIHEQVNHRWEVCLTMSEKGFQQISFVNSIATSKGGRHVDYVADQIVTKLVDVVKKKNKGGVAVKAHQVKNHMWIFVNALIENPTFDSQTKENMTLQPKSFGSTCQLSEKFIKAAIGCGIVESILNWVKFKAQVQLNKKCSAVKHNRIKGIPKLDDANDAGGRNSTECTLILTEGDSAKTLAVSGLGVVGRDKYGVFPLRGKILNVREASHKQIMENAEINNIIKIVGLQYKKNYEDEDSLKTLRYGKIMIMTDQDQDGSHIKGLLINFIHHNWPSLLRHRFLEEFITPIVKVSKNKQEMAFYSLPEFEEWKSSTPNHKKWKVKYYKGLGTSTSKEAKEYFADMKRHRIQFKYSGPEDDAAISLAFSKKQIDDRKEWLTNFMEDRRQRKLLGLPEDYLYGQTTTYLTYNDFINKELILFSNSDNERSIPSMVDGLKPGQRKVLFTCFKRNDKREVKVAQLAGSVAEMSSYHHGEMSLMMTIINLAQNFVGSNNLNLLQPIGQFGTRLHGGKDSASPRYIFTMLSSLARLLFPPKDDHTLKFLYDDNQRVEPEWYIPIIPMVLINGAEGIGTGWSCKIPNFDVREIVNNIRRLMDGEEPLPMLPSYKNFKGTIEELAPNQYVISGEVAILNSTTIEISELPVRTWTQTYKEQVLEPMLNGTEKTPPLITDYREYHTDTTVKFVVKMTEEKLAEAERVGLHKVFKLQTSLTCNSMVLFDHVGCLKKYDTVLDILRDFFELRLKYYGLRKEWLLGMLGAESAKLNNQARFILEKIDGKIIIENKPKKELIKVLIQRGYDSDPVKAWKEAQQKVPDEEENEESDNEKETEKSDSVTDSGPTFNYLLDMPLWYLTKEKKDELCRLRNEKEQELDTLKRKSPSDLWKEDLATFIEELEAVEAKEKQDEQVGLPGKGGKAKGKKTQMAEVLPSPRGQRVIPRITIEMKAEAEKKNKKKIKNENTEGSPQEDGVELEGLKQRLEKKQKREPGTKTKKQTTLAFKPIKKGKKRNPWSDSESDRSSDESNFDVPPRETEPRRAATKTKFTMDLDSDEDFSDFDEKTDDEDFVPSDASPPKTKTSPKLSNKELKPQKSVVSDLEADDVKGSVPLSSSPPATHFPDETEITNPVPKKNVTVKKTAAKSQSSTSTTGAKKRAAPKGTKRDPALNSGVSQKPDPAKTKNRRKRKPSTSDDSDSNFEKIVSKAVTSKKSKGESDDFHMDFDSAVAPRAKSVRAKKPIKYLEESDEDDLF
Summary of the method: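 Human placenta topoisomerase II decatenation followed as conversion of catenated kinetoplast DNA to minicircle monomers.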

[5] = target: Type II restriction enzyme EcoRI (Escherichia coli, UniProt P00642); experiment: Inhibition of Escherichia coli Eco R1 assessed as undigested supercoiled pBR322 DNA concentration; summary of the method: as §1
Type II restriction enzyme EcoRI, sequence (P00642 whole entry): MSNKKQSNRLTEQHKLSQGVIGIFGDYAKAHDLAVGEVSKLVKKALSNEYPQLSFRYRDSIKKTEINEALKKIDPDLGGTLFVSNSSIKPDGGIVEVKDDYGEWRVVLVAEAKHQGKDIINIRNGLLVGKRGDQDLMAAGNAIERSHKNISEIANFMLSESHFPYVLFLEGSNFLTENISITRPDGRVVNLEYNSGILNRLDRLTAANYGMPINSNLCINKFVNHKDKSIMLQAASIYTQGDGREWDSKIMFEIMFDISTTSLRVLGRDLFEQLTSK

[6] = target: T4, DNA topoisomerase (Bos taurus, UniProt A0JN73); experiment: Inhibition calf thymus gland topoisomerase 1 assessed as conversion of supercoiled pBR322 DNA to relaxed form
T4 sequence (A0JN73 whole entry): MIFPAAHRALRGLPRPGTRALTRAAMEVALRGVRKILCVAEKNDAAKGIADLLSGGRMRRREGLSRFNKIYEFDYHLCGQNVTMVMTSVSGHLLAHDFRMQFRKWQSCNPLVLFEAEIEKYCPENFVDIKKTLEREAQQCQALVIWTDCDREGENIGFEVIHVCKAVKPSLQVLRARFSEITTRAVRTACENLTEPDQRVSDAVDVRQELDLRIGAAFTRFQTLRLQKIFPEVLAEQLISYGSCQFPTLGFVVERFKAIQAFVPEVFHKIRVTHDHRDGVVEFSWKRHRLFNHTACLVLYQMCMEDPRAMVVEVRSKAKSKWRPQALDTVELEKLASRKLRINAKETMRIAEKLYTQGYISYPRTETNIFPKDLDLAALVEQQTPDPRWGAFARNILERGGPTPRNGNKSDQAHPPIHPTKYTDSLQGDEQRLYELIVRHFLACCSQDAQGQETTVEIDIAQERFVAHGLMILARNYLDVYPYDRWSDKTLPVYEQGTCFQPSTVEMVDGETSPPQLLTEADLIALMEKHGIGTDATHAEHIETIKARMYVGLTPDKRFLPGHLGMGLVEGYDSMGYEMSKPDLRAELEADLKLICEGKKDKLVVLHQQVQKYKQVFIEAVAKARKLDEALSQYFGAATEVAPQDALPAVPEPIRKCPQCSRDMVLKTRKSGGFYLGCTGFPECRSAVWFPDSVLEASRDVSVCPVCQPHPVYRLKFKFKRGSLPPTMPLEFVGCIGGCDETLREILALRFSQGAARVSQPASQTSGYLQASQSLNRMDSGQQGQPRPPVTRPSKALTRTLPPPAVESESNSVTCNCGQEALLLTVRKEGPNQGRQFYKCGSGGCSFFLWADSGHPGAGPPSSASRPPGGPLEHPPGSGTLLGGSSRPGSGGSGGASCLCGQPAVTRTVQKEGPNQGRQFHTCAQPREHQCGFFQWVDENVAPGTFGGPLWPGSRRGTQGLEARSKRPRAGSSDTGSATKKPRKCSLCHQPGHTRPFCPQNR

IC50 [4] | Compound | IC50 [1] | IC50 [2] | IC50 [3] | IC50 [5] | IC50 [6]
1 µM | COc1cccc2c1C(=O)c1c(O)c3c(c(O)c1C2=O)C[C@@](O)(C(=O)CO)C[C@@H]3O[C@H]1C[C@H](N)[C@H](O)[C@H](C)O1 [DOXORUBICIN] | > 200 µM | > 200 µM | > 200 µM | > 200 µM | > 200 µM
4 µM | C=C1NC(=O)C(C)C(CCC(C)C(=O)/C=C/C(C)=C/CC(C)CCCCCCC)OC(=O)[C@H](CC(OS(=O)(=O)O)C(N)=O)NC(=O)[C@@H](C)CNC1=O (stereo partly drawn) [TOPOSTATIN] | 185 µM | 47 µM | > 250 µM | > 250 µM | 17 µM
– | CC[C@@]1(O)C(=O)OCc2c1cc1n(c2=O)Cc2cc3ccccc3nc2-1 [CAMPTOTHECIN] | > 300 µM | 12 µM | > 300 µM | > 300 µM | 17 µM

Compound | IC50 [4] | IC50 [1] | IC50 [2] | IC50 [3] | IC50 [5] | IC50 [6]
O=C1Oc2cc(O)ccc2/C1=C\c1ccc(O)cc1 [ISOAUROSTATIN] | > 400 µM | > 400 µM | > 400 µM | > 400 µM | > 400 µM | 307 µM
